# Source: PMC3812312 (Journal of medicinal chemistry, 2013)
# Entries after “also recorded” stand apart in the source; their conditions may differ.
# Assays:
# MDA-MB-231 cells = experiment: Cell viability assay; assay type: cell-based; details: 72 hours after drug dosing; ERα−/β− breast cancer
# How it was run: (§1)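 Cell lines: MCF-7 (gift) and MDA-MB-231, DU145 and Vero (ATCC), kept in EMEM with 10% FBS, with or without antibiotics, at 37 °C under 5% CO2. Cells exposed to test compound in duplicate for 72 h; viability read by MTS and MTT colorimetric assays per manufacturer's instructions. IC50 obtained by logit plot analysis.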
# human ERβ LBD = human ERβ LBD (Homo sapiens, UniProt Q92731); experiment: ERβ agonist luciferase reporter assay in HEK 293T cells; assay type: cell-based; details: 10 μM; for ER subtype preference (ratio of ERα to ERβ agonist activity): agonist assay; for ERβ agonist activity: HEK-luciferase assay
# Sequence of human ERβ LBD (Q92731 263-530): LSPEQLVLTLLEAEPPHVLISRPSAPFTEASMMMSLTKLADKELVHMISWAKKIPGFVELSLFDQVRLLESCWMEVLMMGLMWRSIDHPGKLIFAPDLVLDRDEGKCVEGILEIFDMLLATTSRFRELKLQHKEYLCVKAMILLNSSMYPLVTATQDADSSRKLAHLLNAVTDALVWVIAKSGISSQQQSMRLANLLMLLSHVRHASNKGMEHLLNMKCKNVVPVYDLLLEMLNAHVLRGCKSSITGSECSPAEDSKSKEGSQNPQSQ
# VERO cells = experiment: Cell viability assay; assay type: cell-based; details: VERO versus MCF-7
# human recombinant HDAC1 = human recombinant HDAC1 (Homo sapiens, UniProt Q13547); experiment: HDAC activity assay; assay type: biochemical; details: HDAC isoforms 1, 6 and 8 tested
# Sequence of human recombinant HDAC1 (Q13547 whole entry, canonical isoform): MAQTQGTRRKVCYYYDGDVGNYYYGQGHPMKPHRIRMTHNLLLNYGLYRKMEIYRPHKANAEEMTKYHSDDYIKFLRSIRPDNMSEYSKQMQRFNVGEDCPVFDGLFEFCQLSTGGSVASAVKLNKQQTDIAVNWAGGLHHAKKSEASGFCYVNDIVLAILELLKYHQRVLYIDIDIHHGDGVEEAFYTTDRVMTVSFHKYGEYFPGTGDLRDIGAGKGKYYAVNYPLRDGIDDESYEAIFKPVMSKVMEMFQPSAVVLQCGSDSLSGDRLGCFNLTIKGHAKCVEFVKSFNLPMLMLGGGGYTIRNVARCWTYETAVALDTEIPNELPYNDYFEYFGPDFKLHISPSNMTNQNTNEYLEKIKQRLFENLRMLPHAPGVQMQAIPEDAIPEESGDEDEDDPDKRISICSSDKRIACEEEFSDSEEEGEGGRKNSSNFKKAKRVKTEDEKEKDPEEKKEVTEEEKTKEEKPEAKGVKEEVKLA
# MCF-7 cells = experiment: Cell viability assay; assay type: cell-based, human
# [1] = molecular target: T1, human ERα ligand binding domain (Homo sapiens, UniProt P03372); experiment: ERα agonist luciferase reporter assay in HEK 293T cells; assay type: cell-based; details: 10 μM, charcoal stripped serum
# T1 sequence (P03372 301-595): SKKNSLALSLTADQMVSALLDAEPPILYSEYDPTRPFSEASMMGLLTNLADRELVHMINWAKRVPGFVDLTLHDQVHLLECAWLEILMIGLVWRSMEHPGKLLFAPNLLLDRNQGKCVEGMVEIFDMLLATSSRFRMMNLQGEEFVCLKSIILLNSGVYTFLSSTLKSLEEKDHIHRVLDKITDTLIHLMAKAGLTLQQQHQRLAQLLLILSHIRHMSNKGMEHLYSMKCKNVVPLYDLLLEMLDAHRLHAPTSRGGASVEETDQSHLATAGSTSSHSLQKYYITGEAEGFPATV
# DU145 cells = experiment: Cell viability assay; assay type: cell-based; details: 72 hours after drug dosing; metastatic prostate cancer
# How it was run: as §1
# human recombinant HDAC8 = molecular target: T2, human recombinant HDAC8 (Homo sapiens, UniProt Q9BY41); experiment: HDAC activity assay; assay type: biochemical; details: maximum concentration tested 100 μM
# T2 sequence (Q9BY41 1-377): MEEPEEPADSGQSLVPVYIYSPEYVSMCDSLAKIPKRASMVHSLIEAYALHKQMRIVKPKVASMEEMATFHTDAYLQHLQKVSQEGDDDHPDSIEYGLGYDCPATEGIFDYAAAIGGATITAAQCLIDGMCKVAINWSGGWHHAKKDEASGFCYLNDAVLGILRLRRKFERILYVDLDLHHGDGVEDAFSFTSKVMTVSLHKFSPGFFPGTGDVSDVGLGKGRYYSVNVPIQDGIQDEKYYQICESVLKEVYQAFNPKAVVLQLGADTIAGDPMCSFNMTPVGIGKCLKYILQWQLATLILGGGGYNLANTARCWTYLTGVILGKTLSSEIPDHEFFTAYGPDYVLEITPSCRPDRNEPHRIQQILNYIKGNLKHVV
# human recombinant HDAC6 = experiment: HDAC activity assay; assay type: biochemical; details: HDAC6 vs HDAC1 and HDAC8
# How it was run: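 Run under contract. Human recombinant HDAC1, HDAC6 or HDAC8 incubated with HDAC substrate, 5 μg BSA and serial dilutions of test compound (DMSO stocks; 1% DMSO final, top 100 μM) in duplicate, 37 °C, 30 min. Developer added for 15 min at room temperature; fluorescence ex 360/em 460 nm.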
SMILES,"antiproliferative activity IC50, MDA-MB-231 (MDA-MB-231 cells)",ER subtype preference (ratio of ERα to ERβ agonist activity) (human ERβ LBD),in vitro therapeutic index (IVTI) (VERO cells),"HDAC inhibition activity, overall (isoform not given) (human recombinant HDAC1)",other results
"C[C@]12CC[C@@H]3c4ccc(O)cc4CC[C@H]3[C@@H]1CC[C@@]2(O)c1cn(CCCC(=O)NO)nn1 [1a, 4-(4-((8R,9S,13S,14S,17S)-3,17-dihydroxy-13-methyl-7,8,9,11,12,13,14,15,16,17-decahydro-6H-cyclopenta[a]phenanthren-17-yl)-1H-1,2,3-triazol-1-yl)-N-hydroxybutanamide]",comparable; also recorded: inhibit the growth of MDA-MB-231,too weak in vitro to have an obvious preference,greater IVTI,most potent HDACi,"antiproliferative activity IC50, MCF-7 (MCF-7 cells; 72 hours after drug dosing, ERα+/β+ breast cancer): comparable"
"C[C@]12CC[C@@H]3c4ccc(O)cc4CC[C@H]3[C@@H]1CC[C@@]2(O)c1cn(CCCCC(=O)NO)nn1 [1b, 5-(4-((8R,9S,13S,14S,17S)-3,17-dihydroxy-13-methyl-7,8,9,11,12,13,14,15,16,17-decahydro-6H-cyclopenta[a]phenanthren-17-yl)-1H-1,2,3-triazol-1-yl)-N-hydroxypentanamide]",,,,,"ERα agonist activity (fold activation, relative to control no drug) [1]: most significant ERα agonist effect"
"C[C@]12CC[C@@H]3c4ccc(O)cc4CC[C@H]3[C@@H]1CC[C@@]2(O)c1cn(CCCCCC(=O)NO)nn1 [1c, 6-(4-((8R,9S,13S,14S,17S)-3,17-dihydroxy-13-methyl-7,8,9,11,12,13,14,15,16,17-decahydro-6H-cyclopenta[a]phenanthren-17-yl)-1H-1,2,3-triazol-1-yl)-N-hydroxyhexanamide]",inhibit the growth of MDA-MB-231,preferentially bind ERβ,,most potent HDACi; also recorded: nM HDACi potency,"ERβ agonist activity (human ERβ LBD): significant ERβ activation; antiproliferative activity IC50, DU145 (DU145 cells): evidence of DU145 cell growth inhibition"
"C[C@]12CC[C@@H]3c4ccc(O)cc4CC[C@H]3[C@@H]1CC[C@@]2(O)c1cn(CCCCCCC(=O)NO)nn1 [1d, 7-(4-((8R,9S,13S,14S,17S)-3,17-dihydroxy-13-methyl-7,8,9,11,12,13,14,15,16,17-decahydro-6H-cyclopenta[a]phenanthren-17-yl)-1H-1,2,3-triazol-1-yl)-N-hydroxyheptanamide]",inhibit the growth of MDA-MB-231,preferentially bind ERβ,,most potent HDACi; also recorded: nM HDACi potency,"ERα agonist activity (fold activation, relative to control no drug) [1]: most significant ERα agonist effect; ERβ agonist activity (human ERβ LBD): significant ERβ activation; antiproliferative activity IC50, DU145 (DU145 cells): evidence of DU145 cell growth inhibition; HDAC8 inhibition IC50 (human recombinant HDAC8): order of magnitude greater HDAC8 inhibition"
"C[C@]12CC[C@@H]3c4ccc(O)cc4CC[C@H]3[C@@H]1CC[C@@]2(O)c1cn(CCCCCCCC(=O)NO)nn1 [1e, 8-(4-((8R,9S,13S,14S,17S)-3,17-dihydroxy-13-methyl-7,8,9,11,12,13,14,15,16,17-decahydro-6H-cyclopenta[a]phenanthren-17-yl)-1H-1,2,3-triazol-1-yl)-N-hydroxyoctannamide]",,too weak in vitro to have an obvious preference,,poor HDAC inhibition profile,
"CC/C(=C(\c1ccccc1)c1ccc(OCCN(C)Cc2ccc(-c3cn(CCCCCC(=O)NO)nn3)cc2)cc1)c1ccccc1 [compound 2, Tamoxifen-Triazolylhydroxamic acid]",,,greater IVTI,,potency relative to SAHA against MCF-7 (fold less potent) (MCF-7 cells): about 1.7 fold
"CC/C(=C(\c1ccccc1)c1ccc(OCCN(C)Cc2ccc(NC(=O)CCCCCCC(=O)NO)cc2)cc1)c1ccccc1 [compound 3, Tamoxifen-SAHA Conjugate]",,,greater IVTI,,HDAC isoform selectivity (human recombinant HDAC6): selective for HDAC6; potency relative to SAHA against MCF-7 (fold less potent) (MCF-7 cells): equipotent to SAHA
